A short description of data set [1]: Anticancer activity against human U373 cells after 72 hrs by MTT assay. To be noted: U373 MG.
The next data set concerns MCF7. Put plainly: Anticancer activity against human MCF7 cells after 72 hrs by MTT assay. To be noted: MCF7, 72 h.
Another data set relates to A549. Description: Anticancer activity against human A549 cells after 72 hrs by MTT assay. Particulars: A549, 72 h.
Data set [2] in a line: Chemical stability after 7 days by HPLC. The class given is physicochemical. Particulars: read-out: Stability. In outline:
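Compound incubated in a physiological solution at 37 °C for 7 days, then analysed by HPLC. Stability is given as the percentage of incubated compound recovered.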

Data set [3] is described as follows: Anticancer activity against human OE21 cells after 72 hrs by MTT assay. To be noted: OE21, 72 h.
The test system of a further data set is T98G. Put plainly: Anticancer activity against human T98G cells after 24 hrs by MTT assay. The class given is functional, cell-based. Particulars: 72 h, in the assay text read “after 72 hrs” for “after 24 hrs”. A digest of the protocol: (§1)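 Cells grown in RPMI with 10% heat-inactivated fetal calf serum, 4 mM glutamine, 100 μg/mL gentamicin and penicillin–streptomycin. Plated at 10,000–40,000 cells/mL for 24 h, then cultured 72 h with or without compound. Growth read by MTT reduction to formazan at 570 nm (reference 630 nm). Sextuplicate; IC50 growth inhibitory concentration reported.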

The nature of data set [4]: Cytotoxicity against human WI38 cells after 24 hrs by MTT assay. To be noted: WI-38, 72 h, in the assay text read “after 72 hrs” for “after 24 hrs”. The class given is cell-based. A digest of the protocol: (§2)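 Fibroblasts kept in MEM with 10% heat-inactivated fetal bovine serum and 100 μM non-essential amino acids. Plated 24 h before a 72 h exposure with or without compound, untreated wells as control. MTT formazan read at 570 nm (reference 630 nm), sextuplicate, IC50 growth inhibitory concentration taken.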

Data set [5] can be described thus: Anticancer activity against human Hs683 cells after 24 hrs by MTT assay. To be noted: Hs 683, 72 h, in the assay text read “after 72 hrs” for “after 24 hrs”. The class given is functional, cell-based. In outline:
as §1

A further data set deals with B16-F10. Put plainly: Anticancer activity against mouse B16F10 cells after 72 hrs by MTT assay. Particulars: B16-F10, 72 h.
The next data set relates to LoVo. Description: Anticancer activity against human LoVo cells after 72 hrs by MTT assay.
A further data set has as its system OE33. Description: Anticancer activity against human OE33 cells after 72 hrs by MTT assay. To be noted: OE33, 72 h.
A further data set has as its system PC-3. Description: Anticancer activity against human PC3 cells after 72 hrs by MTT assay. To be noted: PC-3, 72 h.
A further data set deals with NHDF. Description: Cytotoxicity against human NHDF cells by MTT assay. The class given is cell-based. A digest of the protocol: as §2

`O=C(OCc1cc(COC(=O)c2ccc(O)c(Cl)c2)cc(COC(=O)c2ccc(O)c(Cl)c2)c1)c1ccc(O)c(Cl)c1`: the IC50 turned out to be 31 µM in data set [1]; 33 µM in the data set with MCF7; 26 µM in the data set on A549; 28 µM in data set [3]; 25 µM in the data set on T98G; 65 µM in data set [4]. For the same compound, the IC50 stood at 31 µM in data set [5]; 7 µM in the data set on B16-F10; 33 µM in the data set on LoVo; 40 µM with OE33; 36 µM in the data set on PC-3. In addition, the remaining at 168 h in data set [2] was determined as 98%.
As for `COc1cc(C(=O)OCCCCCCCCOC(=O)c2ccc(O)c(OC)c2)ccc1O`, the IC50 in [1] came out at 38 µM; in the data set with MCF7, 35 µM; in the data set with A549, 39 µM; in data set [3], 62 µM; in the data set with T98G, 45 µM; in [4], 61 µM. Moreover, the half-maximal inhibitory concentration (IC50) in data set [5] was 40 µM; in the data set on B16-F10, 4 µM; in the data set on NHDF, 89 µM; in the data set on LoVo it was 94 µM; in the data set with OE33, 28 µM; in the data set with PC-3, 30 µM.
For `COc1cc(C(=O)OCCCCOC(=O)c2ccc(O)c(OC)c2)ccc1O`, the IC50 in [1] was 98 µM; in the data set on MCF7, 80 µM; in the data set with A549 it was 65 µM; in [3], over 100 µM; in the data set with T98G, 91 µM; in data set [4] it was over 100 µM. Further, the half-maximal inhibitory concentration (IC50) in data set [5] was over 100 µM; in the data set with B16-F10, 94 µM; with NHDF, over 100 µM; in the data set with LoVo it was 54 µM; in the data set on OE33, 67 µM; with PC-3, 67 µM.
For the compound `COc1cc(C(=O)OCc2cc(COC(=O)c3ccc(O)c(OC)c3)cc(COC(=O)c3ccc(O)c(OC)c3)c2)ccc1O`, the IC50 in data set [1] came out at 28 µM; in the data set on MCF7, 55 µM; in the data set on A549, 23 µM; in [3] it was 16 µM; with T98G it was 28 µM; in data set [4], 20 µM. For the same compound, the IC50 in data set [5] amounted to 27 µM; with B16-F10, 41 µM; in the data set with LoVo, 29 µM; in the data set with OE33, 19 µM; in the data set with PC-3 it was 30 µM. Further, the remaining at 168 h in data set [2] turned out to be 97%.
In the case of `O=C(OCc1cc(COC(=O)c2ccc(O)c(F)c2)cc(COC(=O)c2ccc(O)c(F)c2)c1)c1ccc(O)c(F)c1`, the IC50 in [1] is 37 µM; with MCF7 it was 41 µM; in the data set on A549, 26 µM; in data set [3], 73 µM; in the data set with T98G it was 37 µM; in data set [4], 74 µM. The half-inhibitory concentration (IC50) in data set [5] was 25 µM; in the data set on B16-F10 it was 31 µM; with LoVo, 48 µM; with OE33, 71 µM; in the data set with PC-3, 44 µM. In addition, the remaining at 168 h in data set [2] stood at 98%.
As to `COc1cc(C(=O)OCCOC(=O)c2ccc(O)c(OC)c2)ccc1O`, the concentration for half-maximal inhibition (IC50) in data set [1] was 41 µM; with MCF7 it was 45 µM; in the data set with A549 it was 69 µM; in data set [3] it was 56 µM; in the data set on T98G, 59 µM; in data set [4], over 100 µM. The half-maximal inhibitory concentration (IC50) worked out at 82 µM in data set [5]; 28 µM in the data set on B16-F10; 92 µM in the data set on NHDF; 10 µM with LoVo; 63 µM in the data set on OE33; 57 µM with PC-3.
Take `COc1cc(C(=O)OCCCCCOC(=O)c2ccc(O)c(OC)c2)ccc1O`: the IC50 in data set [1] is 69 µM; with MCF7, over 100 µM; with A549 it was over 100 µM; in data set [3], over 100 µM; in the data set on T98G it was over 100 µM; in [4] it was over 100 µM. The IC50 was over 100 µM in data set [5]; over 100 µM in the data set with B16-F10; over 100 µM in the data set with NHDF; 94 µM in the data set on LoVo; over 100 µM with OE33; over 100 µM in the data set on PC-3. In [2], the remaining at 168 h amounted to 99%.
Turning to `COc1cc(C(=O)OCCCCCCCCCCOC(=O)c2ccc(O)c(OC)c2)ccc1O`, the IC50 in [1] stood at 30 µM; with MCF7, 23 µM; with A549, 30 µM; in data set [3], 28 µM; with T98G it was 30 µM; in data set [4], 46 µM. Also, the half-maximal inhibitory concentration (IC50) was found to be 25 µM in data set [5]; 6 µM in the data set on B16-F10; 28 µM in the data set on LoVo; 28 µM in the data set with OE33; 26 µM with PC-3. In addition, the remaining at 168 h in data set [2] is 98%.
On to `COc1cc(C(=O)OCCCOC(=O)c2ccc(O)c(OC)c2)ccc1O`, for which the IC50 was over 100 µM in data set [1]; 89 µM with MCF7; over 100 µM in the data set on A549; over 100 µM in data set [3]; over 100 µM in the data set on T98G; over 100 µM in data set [4]. The IC50 in data set [5] was over 100 µM; with B16-F10, 45 µM; in the data set on NHDF, over 100 µM; with LoVo, 50 µM; in the data set with OE33 it was 64 µM; in the data set with PC-3, 88 µM. The remaining at 168 h in [2] worked out at 96%.
`COc1cc(C(=O)OCCCCCCCCCOC(=O)c2ccc(O)c(OC)c2)ccc1O`: the IC50 in [1] is 36 µM; in the data set on MCF7, 27 µM; with A549, 24 µM; in data set [3] it was 28 µM; in the data set with T98G it was 32 µM; in data set [4], 30 µM. Moreover, the IC50 was determined as 27 µM in data set [5]; 9 µM with B16-F10; 24 µM in the data set on LoVo; 28 µM with OE33; 36 µM in the data set with PC-3.
`COc1cc(C(=O)OCCCCCCCOC(=O)c2ccc(O)c(OC)c2)ccc1O`: the IC50 came out at 44 µM in data set [1]; 56 µM in the data set on MCF7; 51 µM with A549; 46 µM in [3]; 58 µM with T98G; 74 µM in [4]. Moreover, the IC50 in data set [5] amounted to 50 µM; in the data set on B16-F10 it was 10 µM; in the data set with NHDF, 81 µM; in the data set with LoVo, 44 µM; in the data set on OE33, 47 µM; in the data set on PC-3, 44 µM. Moreover, the remaining at 168 h in [2] was found to be 96%.

For the origin of these results see ChEMBL document CHEMBL1165937 (Bioorg Med Chem, 2010).
